Measured values taken from ChEMBL document CHEMBL5236602, “Synthesis and Characterization of NUC-7738, an Aryloxy Phosphoramidate of 3'-Deoxyadenosine, as a Potential Anticancer Agent” (J Med Chem, 2022).
Calls of active or inactive are those of the source. The calls are words filed in the database; no cut-off is given here.

Legend:
[1] = Metabolic stability in pooled cryopreserved human hepatocytes assessed as half life at 1 uM incubated for 60 mins by HPLC-MS/MS analysis; type: ADME, cell-based, Hepatocyte
How it was run: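 Pooled cryopreserved human hepatocytes were thawed, washed and resuspended in Krebs–Henseleit buffer, pH 7.3. Compound was added at 1 μM final and incubated 0 and 60 min at 37 °C/5% CO2. Reactions were stopped with acetonitrile, centrifuged, and the supernatant analysed by HPLC-MS/MS.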

BXPC-3 [2] = assay: Cytotoxicity against human BXPC-3 cells assessed as maximum cell growth inhibition incubated for 72 hrs by MTS assay relative to control; type: functional
How it was run: (§1)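 Cells from the 20-line panel were seeded the day before dosing, then exposed to compound for 72 h. MTS was added, followed by 4 h at 37 °C, and absorbance was read. Nine serial 3.16-fold dilutions were tested, top 198 μM, in duplicate. MI% is the maximum inhibitory effect across the tested concentration range.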

MV4-11 [3] = assay: Cytotoxicity against human MV4-11 cells assessed as cell death incubated for 72 hrs by MTS assay; type: functional; conditions: read-out: LC50 (the source's name)
How it was run: (§2)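 Contracted MTS assay. Cells seeded the day before treatment and exposed 72 h to nine serial concentrations (3.16-fold steps, top 198 μM), tested in duplicate. MTS added, then 4 h at 37 °C and absorbance read. LC50 is the concentration killing 50% of cells. MI% is the maximum inhibition over the tested range.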

NCI-H929 [4] = assay: Cytotoxicity against human NCI-H929 cells assessed as cell death incubated for 72 hrs by MTS assay; type: functional; conditions: read-out: LC50 (the source's name); how it was run: as §2
HepG2 [5] = assay: Cytotoxicity against human HepG2 cells assessed as cell death incubated for 72 hrs by MTS assay; type: functional; conditions: read-out: LC50 (the source's name); how it was run: as §2
[6] = Prodrug conversion in human K562 cells assessed as fold increase in 3'-dATP level at 50 uM incubated for 2 hrs by LC-MS/MS analysis relative to 3'-Deoxyadenosine; type: ADME, cell-based; conditions: k562, 2 h
MV4-11 [7] = assay: Cytotoxicity against human MV4-11 cells assessed as maximum cell growth inhibition incubated for 72 hrs by MTS assay relative to control; type: functional; how it was run: as §1
THP-1 [8] = assay: Cytotoxicity against human THP-1 cells assessed as maximum cell growth inhibition incubated for 72 hrs by MTS assay relative to control; type: functional; how it was run: as §1
CCRF-CEM [9] = assay: Cytotoxicity against human CCRF-CEM cells assessed as maximum cell growth inhibition incubated for 72 hrs by MTS assay relative to control; type: functional; how it was run: as §1
KG-1 = assay: Cytotoxicity against human KG-1 cells assessed as maximum cell growth inhibition incubated for 72 hrs by MTS assay relative to control; type: functional; how it was run: as §1
MCF7 = assay: Cytotoxicity against human MCF7 cells assessed as maximum cell growth inhibition incubated for 72 hrs by MTS assay relative to control; type: functional; how it was run: as §1
HL-60 [10] = assay: Potency index, ratio of 3'-Deoxyadenosine LC50 to test compound LC50 for cytotoxicity against human HL-60 cells assessed as cell death incubated for 72 hrs by MTS assay; type: functional
[11] = Cytotoxicity against human HS 445 cells assessed as maximum cell growth inhibition incubated for 72 hrs by MTS assay relative to control; type: functional; how it was run: as §1
[12] = Prodrug conversion in human RL cells assessed as fold increase in 3'-dATP level at 50 uM incubated for 2 hrs by LC-MS/MS analysis relative to 3'-Deoxyadenosine; type: ADME, cell-based
[13] = Cytotoxicity against human HS 445 cells assessed as cell death incubated for 72 hrs by MTS assay; type: functional; conditions: read-out: LC50 (the source's name); how it was run: as §2
MIA PaCa-2 [14] = assay: Cytotoxicity against human MIA PaCa-2 cells assessed as maximum cell growth inhibition incubated for 72 hrs by MTS assay relative to control; type: functional; how it was run: as §1
NCI-H929 [15] = assay: Cytotoxicity against human NCI-H929 cells assessed as maximum cell growth inhibition incubated for 72 hrs by MTS assay relative to control; type: functional; how it was run: as §1
CCRF-CEM [16] = assay: Potency index, ratio of 3'-Deoxyadenosine LC50 to test compound LC50 for cytotoxicity against human CCRF-CEM cells assessed as cell death incubated for 72 hrs by MTS assay; type: functional
[17] = Prodrug conversion in human HL-60 cells assessed as fold increase in 3'-dATP level at 50 uM incubated for 2 hrs by LC-MS/MS analysis relative to 3'-Deoxyadenosine; type: ADME, cell-based; conditions: hl-60, 2 h
CCRF-CEM [18] = assay: Cytotoxicity against deoxynucleotidyl transferase-positive human CCRF-CEM cells assessed as cell death preincubated with adenosine deaminase inhibitor, EHNA for 5 mins followed by compound addition and […]; type: functional, cell-based
RPMI-8226 [19] = assay: Cytotoxicity against human RPMI-8226 cells assessed as maximum cell growth inhibition incubated for 72 hrs by MTS assay relative to control; type: functional; how it was run: as §1
BXPC-3 [20] = assay: Cytotoxicity against human BXPC-3 cells assessed as cell death incubated for 72 hrs by MTS assay; type: functional; conditions: read-out: LC50 (the source's name); how it was run: as §2
Z-138 [21] = assay: Cytotoxicity against human Z138 cells assessed as cell death incubated for 72 hrs by MTS assay; type: functional; conditions: read-out: LC50 (the source's name); how it was run: as §2
HEL 92.1.7 [22] = assay: Cytotoxicity against human HEL 92.1.7 cells assessed as cell death incubated for 72 hrs by MTS assay; type: functional; conditions: read-out: LC50 (the source's name); how it was run: as §2
RPMI-8226 [23] = assay: Cytotoxicity against human RPMI-8226 cells assessed as cell death incubated for 72 hrs by MTS assay; type: functional; conditions: read-out: LC50 (the source's name); how it was run: as §2
Jurkat = assay: Cytotoxicity against human Jurkat cells assessed as cell death incubated for 72 hrs by MTS assay; type: functional; conditions: read-out: LC50 (the source's name); how it was run: as §2
Z-138 [24] = assay: Cytotoxicity against human Z138 cells assessed as maximum cell growth inhibition incubated for 72 hrs by MTS assay relative to control; type: functional; how it was run: as §1
CCRF-CEM [25] = assay: Cytotoxicity against human CCRF-CEM cells assessed as cell death incubated for 72 hrs by MTS assay; type: functional; conditions: read-out: LC50 (the source's name); how it was run: as §2
[26] = Prodrug conversion in human CCRF-CEM cells assessed as fold increase in 3'-dATP level at 50 uM incubated for 2 hrs by LC-MS/MS analysis relative to 3'-Deoxyadenosine; type: ADME, cell-based
HEL 92.1.7 [27] = assay: Cytotoxicity against human HEL 92.1.7 cells assessed as maximum cell growth inhibition incubated for 72 hrs by MTS assay relative to control; type: functional; how it was run: as §1
MIA PaCa-2 [28] = assay: Cytotoxicity against human MIA PaCa-2 cells assessed as cell death incubated for 72 hrs by MTS assay; type: functional; conditions: read-out: LC50 (the source's name); how it was run: as §2
K562 [29] = assay: Potency index, ratio of 3'-Deoxyadenosine LC50 to test compound LC50 for cytotoxicity against human K562 cells assessed as cell death incubated for 72 hrs by MTS assay; type: functional
RL [30] = assay: Cytotoxicity against human RL cells assessed as cell death incubated for 72 hrs by MTS assay; type: functional; conditions: read-out: LC50 (the source's name); how it was run: as §2
HL-60 [31] = assay: Cytotoxicity against human HL-60 cells assessed as maximum cell growth inhibition incubated for 72 hrs by MTS assay relative to control; type: functional; how it was run: as §1
HL-60 [32] = assay: Cytotoxicity against human HL-60 cells assessed as cell death incubated for 72 hrs by MTS assay; type: functional; conditions: read-out: LC50 (the source's name); how it was run: as §2
MOLT-4 = assay: Cytotoxicity against human MOLT-4 cells assessed as maximum cell growth inhibition incubated for 72 hrs by MTS assay relative to control; type: functional; how it was run: as §1
RL [33] = assay: Potency index, ratio of 3'-Deoxyadenosine LC50 to test compound LC50 for cytotoxicity against human RL cells assessed as cell death incubated for 72 hrs by MTS assay; type: functional
K562 [34] = assay: Cytotoxicity against human K562 cells assessed as cell death incubated for 72 hrs by MTS assay; type: functional; conditions: read-out: LC50 (the source's name); how it was run: as §2
SW-620 = assay: Cytotoxicity against human SW620 cells assessed as cell death incubated for 72 hrs by MTS assay; type: functional; conditions: read-out: LC50 (the source's name); how it was run: as §2
HepG2 [35] = assay: Cytotoxicity against human HepG2 cells assessed as maximum cell growth inhibition incubated for 72 hrs by MTS assay relative to control; type: functional; how it was run: as §1
THP-1 [36] = assay: Cytotoxicity against human THP-1 cells assessed as cell death incubated for 72 hrs by MTS assay; type: functional; conditions: read-out: LC50 (the source's name); how it was run: as §2

Compound `C[C@@H](NP(=O)(OC[C@@H]1C[C@@H](O)[C@H](n2cnc3c(N)ncnc32)O1)Oc1cccc2ccccc12)C(=O)OCc1ccccc1` (stereo partly specified) has a half-life at 1 µM [1] of 43.4 min, an Imax (BXPC-3 [2]) of 90% and a CC50 (MV4-11 [3]) of 1.48 µM. For the same compound, the CC50 (NCI-H929 [4]) was 3.38 µM, the CC50 (HepG2 [5]) was 11.5 µM and the “fold change (FC)” value [6] was 3. It also gave an Imax (MV4-11 [7]) of 99%, an Imax (THP-1 [8]) of 99% and an Imax (CCRF-CEM [9]) of 100%. It also gave an Imax (KG-1) of 100%, an Imax (MCF7) of 99% and a RatioLC50 (HL-60 [10]) of 3. The Imax [11] was 96%, the “fold change (FC)” value [12] was 3 and the CC50 [13] was 10.2 µM. The Imax (MIA PaCa-2 [14]) was 98%, the Imax (NCI-H929 [15]) was 99% and the RatioLC50 (CCRF-CEM [16]) was 3. For the same compound, the “fold change (FC)” value [17] was 3, the Activity (CCRF-CEM [18]) was “Active” and the Imax (RPMI-8226 [19]) was 102%. The CC50 (BXPC-3 [20]) was 74 µM, the CC50 (Z-138 [21]) was 6.32 µM and the CC50 (HEL 92.1.7 [22]) was 2.94 µM. It also gave a CC50 (RPMI-8226 [23]) of 19 µM, a CC50 (Jurkat) of 0.9 µM and an Imax (Z-138 [24]) of 100%. The CC50 (CCRF-CEM [25]) was 1.17 µM, the “fold change (FC)” value [26] was 3 and the Imax (HEL 92.1.7 [27]) was 98%. It also gave a CC50 (MIA PaCa-2 [28]) of 3.73 µM, a RatioLC50 (K562 [29]) of 3 and a CC50 (RL [30]) of 1.68 µM. For the same compound, the Imax (HL-60 [31]) was 100%, the CC50 (HL-60 [32]) was 6.37 µM and the Imax (MOLT-4) was 100%. It also gave a RatioLC50 (RL [33]) of 3, a CC50 (K562 [34]) of 4.93 µM and a CC50 (SW-620) of 11.4 µM. It also gave an Imax (HepG2 [35]) of 95% and a CC50 (THP-1 [36]) of 46.5 µM.
